In ChEMBL document CHEMBL1932916, “A carbamate-based approach to primaquine prodrugs: antimalarial activity, chemical stability and enzymatic activation” (Bioorg Med Chem, 2012):
Calls of active or inactive are those of the source. The rule behind the calls is not given here.

Tests used:
[1] = Dissociation constant, pKa of the compound; type: physicochemical
[2] = Alkaline hydrolysis of the compound assessed as rate constant by HPLC analysis; type: physicochemical
Method in brief: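 Borate and NaOH buffers with 20% (v/v) acetonitrile, ionic strength 0.5 M (NaClO4), 37 °C. Alkyl carbamates followed by HPLC (RP-8 column, acetonitrile/water/KH2PO4 1 M 55:40:5) as substrate loss and primaquine formation; aliquots neutralised with HCl before injection; aryl carbamates by fixed-wavelength UV decay of substrate. Second-order constant k_OH.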

[3] = Half life in aqueous buffer pH 7.4 by HPLC analysis; type: physicochemical
Method in brief: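 Non-enzymatic hydrolysis in pH 7.4 phosphate buffer, 20% (v/v) acetonitrile, 37 °C. Reaction followed by HPLC (RP-8 column, acetonitrile/water/KH2PO4 eluant) monitoring substrate loss and primaquine formation.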

Plasma [4] = test: Prodrug activation in 50% human plasma assessed as rate constant by HPLC analysis; type: cell-free
Method in brief: (§1)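 Pooled heparinised plasma from healthy donors, stored at -70 °C, diluted to 50% (v/v) with pH 7.4 isotonic phosphate buffer. Carbamate added from 10^-2 M stock, 37 °C. Aliquots quenched into acetonitrile, then HPLC quantitation of substrate, primaquine and, for aryl esters, phenol against standards. First-order k_plasma determined in triplicate.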

Plasma [5] = test: Half life for prodrug activation in 50% human plasma by HPLC analysis; type: cell-free; method in brief: as §1
Liver [6] = test: Prodrug activation in rat liver homogenate assessed as rate constant by HPLC analysis; type: tissue-based; conditions: tissue homogenate
Method in brief: (§2)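 Liver homogenate at 2 mg protein/mL in pH 7.4 PBS, 37 °C, with NADPH-generating system (glucose-6-phosphate 6.25 mM, NADP 1.25 mM, MgCl2 6 mM, G6PDH 2.5 U/mL). Substrates dissolved in PBS at initial 0.25–5.0 mM. HPLC followed substrate loss and primaquine formation. First-order k_liver determined in triplicate.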

Liver [7] = test: Half life for prodrug activation in rat liver homogenate by HPLC analysis; type: tissue-based; conditions: in vitro; method in brief: as §2
[8] = Octanol-phosphate buffer partition coefficient, log D of the compound at pH 7.4 after 30 mins by HPLC analysis; type: physicochemical
Method in brief: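 1-Octanol and pH 7.4 phosphate buffer, mutually pre-saturated, 22 °C. Compound dissolved in octanol and the mixture shaken 30 min to equilibrium. Each phase assayed by HPLC, and D taken as the octanol/buffer peak-area ratio. Mean of three experiments.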

Plasma [9] = test: Prodrug activation in 50% human plasma preincubated with 20 mM DIFP by HPLC analysis; type: cell-free
Method in brief: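 Same 50% human plasma incubation at 37 °C with HPLC monitoring, but plasma pre-incubated with 20 mM DIFP to inhibit serine cholinesterase before substrate addition.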

Plasma [10] = test: Stability of the compound in 50% human plasma for 3 hrs by HPLC analysis; type: ADME, cell-free; method in brief: as §1
Liver [11] = test: Prodrug activation in rat liver homogenate assessed as primaquine release by HPLC analysis; type: tissue-based; conditions: tissue homogenate; method in brief: as §2
[12] = Gametocytocidal activity against Plasmodium berghei ANKA 25R/10 infected in Balb/C mouse assessed as infected mosquitoes at 15 mg/kg, ip after 2 hrs feed Anopheles stephensi mosquitoes for 2 hrs on compound treated animals measured after 10 days post feed by stereomicroscopy (reference value: 91%); type: functional; conditions: route intraperitoneal
Method in brief: (§3)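 Balb C mice infected ip with 10^7 P. berghei ANKA 25R/10-parasitised erythrocytes. At day 4, once gametocytes were seen on Giemsa films, mice were grouped (six per group). A single ip dose of 15 mg/kg was given, with saline-treated controls run separately for each compound. After 2 h, anaesthetised mice were fed to A. stephensi. Midgut oocysts counted at day 10 post-feed; reported as % infected mosquitoes and mean oocysts per mosquito.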

Plasmodium berghei ANKA = test: Gametocytocidal activity against Plasmodium berghei ANKA 25R/10 infected in Balb/C mouse assessed as reduction in number of oocysts per mosquito at 15 mg/kg, ip after 2 hrs feed Anopheles stephensi mosquitoes for 2 hrs on compound treated animals measured after 10 days post feed by stereomicroscopy; type: functional, organism-based; set-up: dose 15 mg/kg; method in brief: as §3
[13] = Gametocytocidal activity against Plasmodium berghei ANKA 25R/10 infected in Balb/C mouse assessed as infected mosquitoes at 15 mg/kg, ip after 2 hrs feed Anopheles stephensi mosquitoes for 2 hrs on compound treated animals measured after 10 days post feed by stereomicroscopy (reference value: 80%); type: functional; conditions: route intraperitoneal; method in brief: as §3

Row | Compound | pKa [1] | Activity [2] | half-life [3] [h] | Drug metabolism (Plasma [4]) | t1/2 (Plasma [5]) [h] | Drug metabolism (Liver [6]) [×10⁻² /hr] | t1/2 (Liver [7]) [h] | logD at 0.5 h [8] | Drug metabolism (Plasma [9]) | Stability (Plasma [10]) | Drug metabolism (Liver [11]) | Activity [12] [%] | Activity (Plasmodium berghei ANKA) | Activity [13] [%]
1 | COc1cc(NC(C)CCCNC(=O)Oc2ccc(Cl)cc2)c2ncccc2c1 (centres undefined) | 9.38 | 7.17 M⁻¹ s⁻¹ | 96 | 3.06 ×10⁻⁴ /s | 0.638 | 5.85 | 11.8 | 4.44 | Not Active | – | – | – | – | –
2 | CCOC(=O)COC(=O)NCCCC(C)Nc1cc(OC)cc2cccnc12 (centres undefined) | 12.9 | 2.5 M⁻¹ s⁻¹ | 240 | – | – | – | – | 3.09 | – | – | – | – | – | –
3 | COc1cc(NC(C)CCCNC(=O)OCC(F)(F)F)c2ncccc2c1 (centres undefined) | 12.4 | 3.95 ×10⁻³ /M/s | – | – | – | 5.04 | 13.7 | 3.41 | – | Stable | Not Active | 72 | – | –
4 | COc1cc(NC(C)CCCN)c2ncccc2c1 (centres undefined) [PRIMAQUINE] | – | – | – | – | – | – | – | – | – | – | – | – | Active | 3.9
5 | CCCCCCOC(=O)NCCCC(C)Nc1cc(OC)cc2cccnc12 (centres undefined) | – | 3.49 ×10⁻⁷ /M/s | – | – | – | 6.63 | 10.4 | 4.64 | – | Stable | Not Active | 24 | Active | –
6 | CCOC(=O)NCCCC(C)Nc1cc(OC)cc2cccnc12 (centres undefined) | 15.9 | 9.34 ×10⁻⁷ /M/s | – | – | – | 4.56 | 15.1 | 3.02 | – | Stable | Not Active | 19 | Active | –
7 | COc1cc(NC(C)CCCNC(=O)Oc2ccccc2)c2ncccc2c1 (centres undefined) | 9.95 | 2.64 M⁻¹ s⁻¹ | 288 | 5.34 ×10⁻⁵ /s | 3.62 | 7.26 | 9.5 | 4.27 | – | – | – | – | Active | 65
8 | COc1ccc(OC(=O)NCCCC(C)Nc2cc(OC)cc3cccnc23)cc1 (centres undefined) | 10.2 | 9.1 ×10⁻¹ /M/s | > 720 | 2.45 ×10⁻⁵ /s | 7.78 | 6.7 | 10.3 | 4.23 | – | – | – | – | – | 74
9 | COc1cc(NC(C)CCCNC(=O)Oc2ccc([N+](=O)[O-])cc2)c2ncccc2c1 (centres undefined) | 7.14 | 2.4 ×10⁴ /M/s | 0.035 | – | 0.00267 | – | – | 4.23 | – | – | – | – | – | –
